ChEMBL document CHEMBL4052599, “Combined in Vitro Cell-Based/in Silico Screening of Naturally Occurring Flavonoids and Phenolic Compounds as Potential Anti-Alzheimer Drugs” (J Nat Prod, 2017)

Legend:
[1] = tested on: Escherichia coli BL21(DE3); assay: Inhibition of amyloid beta (1 to 42) aggregation in Escherichia coli competent cells BL21 (DE3) at 200 uM after overnight incubation by Thioflavin-S steady-state fluorescence assay
Summary of the method: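 Aβ42 (extra N-terminal Met) expressed from pET28a in E. coli BL21(DE3). Cells grown in M9 minimal medium with 50 μg/mL kanamycin and 25 μM Th-S (final), IPTG-induced or not, with compound at 200 μM final in DMSO, overnight at 37 °C, 1400 rpm. Th-S read at ex 440 nm, em 460–600 nm. Amyloid band = induced minus noninduced spectrum, normalized to OD600.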

[2] = Inhibition of amyloid beta (1 to 42) aggregation in vitro cell-free polymerization assay
[3] = molecular target: T1, Amyloid-beta precursor protein (Homo sapiens, UniProt P05067); assay: Inhibition of amyloid beta (1 to 42) (unknown origin) aggregation by Thioflavin-T fluorescence assay
T1 sequence (P05067 whole entry): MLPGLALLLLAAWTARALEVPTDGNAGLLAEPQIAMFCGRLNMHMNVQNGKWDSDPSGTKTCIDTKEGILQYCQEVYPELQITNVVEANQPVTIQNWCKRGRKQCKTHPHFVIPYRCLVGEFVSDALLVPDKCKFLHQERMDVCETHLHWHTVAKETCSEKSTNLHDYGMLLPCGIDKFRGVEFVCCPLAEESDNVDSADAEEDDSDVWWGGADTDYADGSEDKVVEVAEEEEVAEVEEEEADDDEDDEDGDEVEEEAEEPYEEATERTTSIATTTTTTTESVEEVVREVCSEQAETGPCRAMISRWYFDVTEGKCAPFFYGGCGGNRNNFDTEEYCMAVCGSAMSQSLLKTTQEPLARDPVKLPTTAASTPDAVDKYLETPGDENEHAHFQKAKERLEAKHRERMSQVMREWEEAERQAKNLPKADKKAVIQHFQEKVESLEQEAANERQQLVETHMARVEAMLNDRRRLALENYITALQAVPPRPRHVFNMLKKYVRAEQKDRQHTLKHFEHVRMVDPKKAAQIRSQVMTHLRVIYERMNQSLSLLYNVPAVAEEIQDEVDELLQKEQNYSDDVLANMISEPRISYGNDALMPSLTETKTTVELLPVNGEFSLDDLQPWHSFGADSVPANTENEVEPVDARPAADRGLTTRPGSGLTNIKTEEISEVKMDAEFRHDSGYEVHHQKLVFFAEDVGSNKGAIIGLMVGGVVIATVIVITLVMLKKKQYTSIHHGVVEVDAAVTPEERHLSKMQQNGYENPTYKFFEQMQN

[4] = n-octanol-water partition coefficient, log P of the compound; assay type: physicochemical
[5] = molecular target: T1, Amyloid-beta precursor protein; assay: Inhibition of amyloid beta (1 to 42) (unknown origin) aggregation at 200 uM after 48 hrs by Thioflavin-T fluorescence assay relative to control
[6] = molecular target: T1, Amyloid-beta precursor protein; assay: Inhibition of amyloid beta (1 to 42) (unknown origin) aggregation assessed as lag time at 200 uM in Escherichia coli BL21 (DE3) cells by Thioflavin-S staining time-course kinetics (reference value: 64.4 mins)
[7] = molecular target: T1, Amyloid-beta precursor protein; assay: Displacement of [3H]PIB from human amyloid beta (1 to 40) fibrils after 3 hrs by liquid scintillation counting
[8] = molecular target: T1, Amyloid-beta precursor protein; assay: Inhibition of amyloid beta (1 to 42) (unknown origin) aggregation assessed as half life for aggregation at 200 uM by Thioflavin-S fluorescence assay
[9] = molecular target: T1, Amyloid-beta precursor protein; assay: Inhibition of amyloid beta (1 to 42) (unknown origin) aggregation assessed as apparent elongation constant at 200 uM after 48 hrs by Thioflavin-T fluorescence assay
[10] = molecular target: T1, Amyloid-beta precursor protein; assay: Inhibition of amyloid beta (1 to 42) (unknown origin) aggregation assessed as end-time for aggregation at 200 uM after 48 hrs by Thioflavin-T fluorescence assay
[11] = molecular target: T1, Amyloid-beta precursor protein; assay: Inhibition of recombinant amyloid beta (1 to 42) fibrils (unknown origin) by thioflavin-T fluorescence assay
[12] = n-octanol/water, read-out: logP

Q: Which inhibition [1] does the source give for `COc1ccc2[nH]cc(CCNC(C)=O)c2c1` here?
A: The inhibition was 7.5%.

Q: For `COc1cc(/C=C/C(=O)CC(=O)/C=C/c2ccc(O)c(OC)c2)ccc1O`, which inhibition [1] is on record?
A: Its inhibition is 37.8%.

Q: With `O=c1c(O)c(-c2ccccc2)oc2cc(O)cc(O)c12` [GALANGIN] as the compound, how does the IC50 [2] read?
A: The IC50 was over 500 µM.

Q: What does the source list for `O=C1c2c(O)cc(O)cc2O[C@H](c2cc(O)c(O)c(O)c2)[C@H]1O` [AMPELOPSIN]?
A: IC50 [2]: 25.3 µM; IC50 [3]: 12.8 to 25.3 µM

Q: For `O=c1c(O)c(-c2ccc(O)cc2)oc2cc(O)cc(O)c12` [KAEMPFEROL], which IC50 [2] is on record?
A: The IC50 was 75.1 µM.

Q: Which logP ([4]; octanol/water) does the source give for `O=c1c(O)c(-c2ccc(O)c(O)c2)oc2cc(O)cc(O)c12` [QUERCETIN] here?
A: Its logP is 2.7.

Q: What about the inhibition [5] of the same compound?
A: Its inhibition is 75.4%.

Q: What about the IC50 [2] of the same compound?
A: The IC50 was 15.3 µM.

Q: What about the inhibition [1] of the same compound?
A: Its inhibition is 81.3%.

Q: What about the Tlag [6] of the same compound?
A: Its Tlag is 82.7 min.

Q: What about the IC50 [3] of the same compound?
A: The IC50 was 125 µM.

Q: For `CNc1ccc(-c2nc3ccc(O)cc3s2)cn1`, which Kd [7] is on record?
A: The Kd was 0.0084 µM.

Q: And the logP [4, 12]?
A: Its logP is 2.7.

Q: Which inhibition [1] does the source give for `COc1cccc(C=O)c1O` here?
A: The inhibition was 18.5%.

Q: With `O=c1c(O)c(-c2ccccc2O)oc2cc(O)cc(O)c12` [DATISCETIN] as the compound, how does the IC50 [2] read?
A: Its IC50 is 55.4 µM.

Q: For `O=C(/C=C/c1ccc(O)c(O)c1)O[C@H](Cc1ccc(O)c(O)c1)C(=O)O`, which inhibition [1] is on record?
A: The inhibition was 5.5%.

Q: Which IC50 [2] does the source give for `O=c1c(O)c(-c2ccc(O)cc2O)oc2cc(O)cc(O)c12` [MORIN] here?
A: The IC50 was 30.3 µM.

Q: For `O=c1cc(-c2ccc(O)cc2)oc2cc(O)cc(O)c12` [APIGENIN], which T1/2 [8] is on record?
A: The T1/2 was 5.1 h.

Q: And the Ke(app) [9]?
A: Its Ke(app) is 61.6 M⁻¹ s⁻¹.

Q: What about the logP [4, 12] of the same compound?
A: The logP was 2.2.

Q: And the TIME [10]?
A: The TIME was 8.85 h.

Q: What about the inhibition [5] of the same compound?
A: The inhibition was 52.7%.

Q: And the inhibition [1]?
A: Its inhibition is 77.3%.

Q: What about the Tlag [6] of the same compound?
A: The Tlag was 81.3 min.

Q: What about the IC50 [11] of the same compound?
A: Its IC50 is 23 to 39 µM.

Q: And the IC50 [3]?
A: Its IC50 is 176 µM.
